Experimental data taken from PMC7184160 (EBioMedicine, 2020).
Where two headings read alike, the source gives them in different places.

Experiments:
metastatic RCC [1] = conditions: range over the agents, cited from earlier work
[2] = tested on: VEGFR2 (KDR), PDGFR, Flt3 and c-Kit; conditions: range over VEGFR2 (KDR), ref unpublished data; cited from earlier work
[3] = phase 1 safety and tolerability of vorolanib plus everolimus; format: in vivo, human; conditions: in the combination, 22 patients
How it was run: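 Open-label, single-centre 3+3 escalation in Chinese patients with advanced ccRCC after failed standard therapy. Oral test compound at 100, 150 or 200 mg daily, given 4 h after partner drug at a fixed 5 mg daily, in 28-day cycles. AEs graded by CTCAE v4.03. Allowed changes: stepwise reduction 200→150→100 mg/day, partner drug 5 mg every other day, and interruption up to 4 weeks.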

[4] = cited from earlier work
[5] = plasma pharmacokinetics of vorolanib, X-297 and everolimus; format: in vivo; conditions: human, oral, t1/2z (half-life), range over cohorts, first single dose, vorolanib 100–200 mg in combination with everolimus 5 mg
[6] = cited from earlier work; remark: listed apart in the source
[7] = cited from earlier work; remark: listed apart in the source
metastatic RCC [8] = conditions: phase II, advanced RCC after one previous antiangiogenic therapy; cited from earlier work
[9] = cited from earlier work; remark: listed apart in the source
[10] = established second-line monotherapies, Discussion
[11] = second-line options for metastatic RCC
[12] = monotherapy 50–800 mg once daily

Compound: COc1cc2nccc(Oc3ccc(NC(=O)C4(C(=O)Nc5ccc(F)cc5)CC4)cc3)c2cc1OC [cabozantinib]
- median PFS (metastatic RCC [1]; [10]): 4.4–8.3 months
- median PFS (metastatic RCC [1]; [11]): 3.8–7.4 months

Compound: Cc1[nH]c(/C=C2\C(=O)Nc3ccc(F)cc32)c(C)c1C(=O)N[C@H]1CCN(C(=O)N(C)C)C1 [vorolanib, Vorolanib]
- IC50 [2]: 0.13 to 1.12 nM
- patients with dose interruption [3]: fourteen
- patients with dose reduction [3]: four
- patients with grade 3 or higher events ([4]; across 100 to 250 mg dose cohort): 7 out of 19
- recommended dose for monotherapy [4]: 200 mg
- MTD ([4]; monotherapy 50–250 mg once daily, Chinese patients): not achieved
- dose-limited toxicity (DLT) ([4]; monotherapy, China): No dose-limited toxicity (DLT) was observed
- half-life [5]: 4.74 to 12.9 h
- grade 4 AEs or deaths related to vorolanib [6, 12]: no grade 4 AEs or deaths related to vorolanib was reported
- treatment-related grade 3 adverse event proteinuria [6, 12]: 4%
- apparent saturation of absorption (dose) ([6]; monotherapy tablet once daily): 400 to 800 mg
- MTD ([6]; monotherapy tablet, dose range 50–800 mg once daily, solid tumors): not achieved
- maximum tolerated dose (MTD) ([6]; monotherapy, dose range 20 to 400 mg daily): without achieving the most tolerated dose (MTD)
- recommended dose of monotherapy ([6]; once daily, patients with advanced cancer): 400 mg

Compound: CCN(CC)CCNC(=O)c1c(C)[nH]c(/C=C2\C(=O)Nc3ccc(F)cc32)c1C [sunitinib]
- grade 3/4 AE diarrhea [7]: 5%
- grade 3/4 AE fatigue [7]: 7%
- grade 3/4 AE hand-foot syndrome [7]: 5%
- grade 3/4 AE hypertension [7]: 8%
- grade 3/4 AE increased lipase [7]: 13%
- grade 3/4 AE lymphopenia [7]: 12%
- grade 3/4 AE neutropenia [7]: 11%
- grade 3/4 AE vomiting [7]: 4%

Compound: CO[C@H]1C[C@@H]2CC[C@@H](C)[C@@](O)(O2)C(=O)C(=O)N2CCCC[C@H]2C(=O)O[C@H]([C@H](C)C[C@@H]2CC[C@@H](OCCO)[C@H](OC)C2)CC(=O)[C@H](C)/C=C(\C)[C@@H](O)[C@@H](OC)C(=O)[C@H](C)C[C@H](C)/C=C/C=C/C=C/1C [everolimus]
- patients with dose interruption [3]: eight
- median PFS (metastatic RCC [8]): 5.5 months
- patients with grade 3 and 4 events [9]: 50%
- median PFS (metastatic RCC [1]; [10]): 4.4–8.3 months
- median PFS (metastatic RCC [1]; [11]): 3.8–7.4 months

Compound: COc1cc2nccc(Oc3ccc(NC(=O)NC4CC4)c(Cl)c3)c2cc1C(N)=O [lenvatinib]
- median PFS (metastatic RCC [8]): 7.4 months

Compound: nivolumab
- median PFS (metastatic RCC [1]; [10]): 4.4–8.3 months
- median PFS (metastatic RCC [1]; [11]): 3.8–7.4 months

Compound: CNC(=O)c1ccccc1Sc1ccc2c(/C=C/c3ccccn3)n[nH]c2c1 [axitinib]
- median PFS (metastatic RCC [1]; [10]): 4.4–8.3 months
- median PFS (metastatic RCC [1]; [11]): 3.8–7.4 months
